Data from ChEMBL document CHEMBL1629583, “Establishment of in vitro susceptibility testing methodologies and comparative activities of piperacillin in combination with the penem {beta}-lactamase inhibitor BLI-489” (2009).

Assays:
Type in all cases: functional
Staphylococcus aureus = experiment: Antimicrobial activity against methicillin-resistant Staphylococcus aureus clinical isolate after 18 to 22 hrs by broth microdilution method in presence of beta-lactamase inhibitor BLI-489
Method in brief: (§1)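 CLSI broth microdilution in Mueller-Hinton II broth. Antibiotic in serial dilution with the β-lactamase inhibitor held at a constant 4 μg/ml. Inoculum 10^5 CFU/ml. Incubated 18 to 22 h at 35°C in ambient air.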

[1] = test system: Staphylococcus epidermidis; experiment: Antimicrobial activity against methicillin-resistant Staphylococcus epidermidis clinical isolate after 18 to 22 hrs by broth microdilution method in presence of beta-lactamase inhibitor Tazobactam; method in brief: as §1
Enterococcus faecalis = experiment: Antimicrobial activity against Enterococcus faecalis clinical isolate after 18 to 22 hrs by broth microdilution method in presence of beta-lactamase inhibitor Tazobactam; method in brief: as §1
Enterococcus avium = experiment: Antimicrobial activity against Enterococcus avium clinical isolate after 18 to 22 hrs by broth microdilution method in presence of beta-lactamase inhibitor Tazobactam
Method in brief: (§2)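 Piperacillin-tazobactam was tested on recent clinical isolates by CLSI broth microdilution in Mueller-Hinton II broth, with tazobactam at constant 4 μg/ml. Wells held 10^5 CFU/ml and were incubated 18 to 22 h at 35°C in ambient air. MIC was the lowest concentration with no growth visible to the unaided eye.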

Streptococcus pneumoniae = experiment: Antimicrobial activity against penicillin-susceptible Streptococcus pneumoniae clinical isolate after 18 to 22 hrs by broth microdilution method in presence of beta-lactamase inhibitor BLI-489
Method in brief: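 Streptococci were tested by CLSI broth microdilution in Mueller-Hinton II broth plus 5% lysed horse blood. Piperacillin was serially diluted with BLI-489 fixed at a constant 4 μg/ml. Inoculum was 10^5 CFU/ml, with 18 to 22 h at 35°C in ambient air. MIC was the lowest concentration completely inhibiting growth by eye.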

Streptococcus agalactiae = experiment: Antimicrobial activity against Streptococcus agalactiae clinical isolate after 18 to 22 hrs by broth microdilution method in presence of beta-lactamase inhibitor Tazobactam
Method in brief: (§3)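 Streptococcal isolates were tested with piperacillin-tazobactam by CLSI broth microdilution in Mueller-Hinton II broth supplemented with 5% lysed horse blood. Inoculum was 10^5 CFU/ml, incubated 18 to 22 h at 35°C in ambient air. Visual endpoint: lowest concentration with complete inhibition.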

Bacteroides uniformis = experiment: Antimicrobial activity against Bacteroides uniformis clinical isolate after 18 to 22 hrs by broth microdilution method in presence of beta-lactamase inhibitor BLI-489
Clostridium perfringens [2] = experiment: Antimicrobial activity against Clostridium perfringens clinical isolate after 18 to 22 hrs by broth microdilution method
Clostridium perfringens [3] = experiment: Antimicrobial activity against Clostridium perfringens clinical isolate after 18 to 22 hrs by broth microdilution method in presence of beta-lactamase inhibitor BLI-489
[4] = test system: Peptostreptococcus anaerobius; experiment: Antimicrobial activity against Peptostreptococcus anaerobius clinical isolate after 18 to 22 hrs by broth microdilution method in presence of beta-lactamase inhibitor Tazobactam
[5] = test system: Enterococcus casseliflavus; experiment: Antimicrobial activity against Enterococcus casseliflavus clinical isolate after 18 to 22 hrs by broth microdilution method in presence of beta-lactamase inhibitor BLI-489
Method in brief: (§4)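 CLSI broth microdilution in Mueller-Hinton II broth. Piperacillin serial dilutions were combined with BLI-489 held constant at 4 μg/ml. Inoculum was 10^5 CFU/ml. Plates were incubated 18 to 22 h at 35°C in ambient air. MIC was the lowest concentration completely inhibiting growth seen by the unaided eye. Piperacillin-tazobactam interpretive criteria were applied.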

Enterococcus durans = experiment: Antimicrobial activity against Enterococcus durans clinical isolate after 18 to 22 hrs by broth microdilution method in presence of beta-lactamase inhibitor Tazobactam; method in brief: as §2
Streptococcus pyogenes = experiment: Antimicrobial activity against Streptococcus pyogenes clinical isolate after 18 to 22 hrs by broth microdilution method in presence of beta-lactamase inhibitor Tazobactam; method in brief: as §3
Escherichia coli = experiment: Antimicrobial activity against class A extended spectrum beta-lactamase- and class D OXA- producing Escherichia coli clinical isolate after 18 to 22 hrs by broth microdilution method in presence of beta-lactamase inhibitor Tazobactam
Klebsiella aerogenes = experiment: Antimicrobial activity against AmpC beta-lactamase-producing Enterobacter aerogenes clinical isolate after 18 to 22 hrs by broth microdilution method in presence of beta-lactamase inhibitor Tazobactam; method in brief: as §2
Serratia marcescens [6] = experiment: Antimicrobial activity against AmpC beta-lactamase-producing Serratia marcescens clinical isolate after 18 to 22 hrs by broth microdilution method in presence of beta-lactamase inhibitor Tazobactam; method in brief: as §2
Citrobacter freundii = experiment: Antimicrobial activity against Citrobacter freundii clinical isolate after 18 to 22 hrs by broth microdilution method in presence of beta-lactamase inhibitor BLI-489; method in brief: as §4
Klebsiella pneumoniae [7] = experiment: Antimicrobial activity against class A extended spectrum beta-lactamase- producing Klebsiella pneumoniae clinical isolate after 18 to 22 hrs by broth microdilution method in presence of beta-lactamase inhibitor Tazobactam
Method in brief: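 CLSI broth microdilution of piperacillin-tazobactam in Mueller-Hinton II broth with serial dilutions. Inoculum was 10^5 CFU/ml. Incubation was 18 to 22 h at 35°C in ambient air. MIC was read as the lowest concentration giving complete inhibition of growth visible to the unaided eye.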

Klebsiella pneumoniae [8] = experiment: Antimicrobial activity against AmpC- producing Klebsiella pneumoniae clinical isolate after 18 to 22 hrs by broth microdilution method in presence of beta-lactamase inhibitor BLI-489; method in brief: as §4
Serratia marcescens [9] = experiment: Antimicrobial activity against Serratia marcescens clinical isolate after 18 to 22 hrs by broth microdilution method in presence of beta-lactamase inhibitor Tazobactam
Method in brief: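 Piperacillin-tazobactam was tested by CLSI broth microdilution in Mueller-Hinton II broth against clinical isolates. Inoculum was 10^5 CFU/ml, with 18 to 22 h incubation at 35°C in ambient air. MIC was read as the lowest concentration completely inhibiting visible growth.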

Proteus vulgaris = experiment: Antimicrobial activity against Proteus vulgaris clinical isolate after 18 to 22 hrs by broth microdilution method in presence of beta-lactamase inhibitor BLI-489
Method in brief: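 CLSI broth microdilution in Mueller-Hinton II broth. Serial dilutions of piperacillin were tested with BLI-489 held at a constant 4 μg/ml. Inoculum was 10^5 CFU/ml. Plates were incubated 18 to 22 h at 35°C in ambient air. MIC was the lowest concentration giving complete growth inhibition by unaided eye.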

Acinetobacter lwoffii = experiment: Antimicrobial activity against Acinetobacter lwoffii clinical isolate after 18 to 22 hrs by broth microdilution method in presence of beta-lactamase inhibitor BLI-489; method in brief: as §4

CCN1CCN(C(=O)N[C@@H](C(=O)N[C@@H]2C(=O)N3[C@@H]2SC(C)(C)[C@@H]3C(=O)O)c2ccccc2)C(=O)C1=O [PIPERACILLIN]
1 µg/mL: MIC50 [1] | MIC50 (Escherichia coli) | MIC90 (Proteus vulgaris)
64 µg/mL: MIC90 (Enterococcus avium) | MIC90 (Serratia marcescens [9])
0.12 µg/mL: MIC50 (Streptococcus agalactiae)
≤ 0.015 µg/mL: MIC (Clostridium perfringens [3]) | MIC50 (Clostridium perfringens [3]) | MIC90 (Clostridium perfringens [3]) | MIC [4] | MIC50 [4] | MIC90 [4]
2 µg/mL: MIC (Enterococcus faecalis) | MIC50 (Enterococcus faecalis) | MIC50 [5] | MIC90 (Escherichia coli) | MIC50 (Citrobacter freundii) | MIC50 (Serratia marcescens [9])
> 128 µg/mL: MIC90 (Klebsiella pneumoniae [7]) | MIC90 (Klebsiella pneumoniae [8])
≤ 0.004 µg/mL: MIC (Streptococcus pneumoniae) | MIC50 (Streptococcus pneumoniae) | MIC90 (Streptococcus pneumoniae)
4 µg/mL: MIC90 (Enterococcus faecalis) | MIC50 (Bacteroides uniformis) | MIC50 (Enterococcus durans) | MIC50 (Klebsiella aerogenes) | MIC50 (Acinetobacter lwoffii)
32 µg/mL: MIC50 (Staphylococcus aureus) | MIC50 (Klebsiella pneumoniae [7])
> 8 µg/mL: MIC (Klebsiella aerogenes)
0.25 µg/mL: MIC90 (Streptococcus agalactiae) | MIC90 (Clostridium perfringens [2])
8 µg/mL: MIC90 [1] | MIC90 (Bacteroides uniformis) | MIC90 [5] | MIC50 (Serratia marcescens [6])
16 µg/mL: MIC50 (Enterococcus avium) | MIC90 (Enterococcus durans) | MIC90 (Klebsiella aerogenes) | MIC90 (Serratia marcescens [6]) | MIC90 (Citrobacter freundii) | MIC50 (Klebsiella pneumoniae [8]) | MIC90 (Acinetobacter lwoffii)
0.06 µg/mL: MIC50 (Clostridium perfringens [2]) | MIC90 (Streptococcus pyogenes)
0.5 µg/mL: MIC50 (Proteus vulgaris)
0.03 µg/mL: MIC50 (Streptococcus pyogenes)
